Laboratory results: paper PMC5033602 (Investigative Ophthalmology & Visual Science, 2016)
Read-outs that look alike come from different tables or passages of the source.

What was measured:
[1] = tested on: PNPLA2; assay: RT-PCR, PNPLA2 mRNA in ARPE-19; assay type: cell-based, human; details: H2O2 200, 400, 500, 600, 800 μM plus 10 ng/mL TNF-α, 8 hours, relative to 18S, duplicate wells
In short: (§1)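 Confluent ARPE-19 cells were starved in 0.5% serum for 8 h, then treated with H₂O₂ plus TNF-α. Total RNA was purified on silica columns, and 1 μg was reverse transcribed with SuperScript III. mRNA was measured by semiquantitative real-time RT-PCR with gene-specific primers and 18S primers as internal control.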

[2] = tested on: 5-LOX; assay: Immunoblot, 5-LOX protein in ARPE-19 lysates; assay type: cell-based, human; details: H2O2 plus 10 ng/mL TNF-α, 8 hours
In short: (§2)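 ARPE-19 cells (passages 27–40) were grown in DMEM/F-12 with 10% FBS at 37°C, 5% CO₂ to confluency and starved in 0.5% serum for 8 h. They were then exposed to graded H₂O₂ with 10 ng/mL TNF-α for 8 h. Total lysates were run on SDS-PAGE and immunoblotted, then stripped and reprobed for β-tubulin as loading control. Duplicate wells; each experiment at least twice.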

[3] = tested on: ARPE-19 cells; details: cited from earlier work
[4] = tested on: ARPE-19 cells; assay: Cell viability; assay type: cell-based, human
In short: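 ARPE-19 cells (passages 27–40; DMEM/F-12, 10% FBS, 37°C, 5% CO₂) were plated at 2 × 10⁴ cells/well and grown to confluence (72 h). After 8 h starvation in 0.5% serum, cells received increasing H₂O₂ plus TNF-α (10 ng/mL), with or without test peptide, for 16 h. Relative live-cell numbers came from intracellular ATP luminescence; each point is the mean of duplicate wells.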

[5] = tested on: primary pig RPE cells; assay: Cell viability; assay type: cell-based; details: 50-250 μM H2O2, 10 ng/mL TNF-α
In short: (§3)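 Primary pig RPE cultures plated at 2 × 10⁴ cells/well (96-well) and grown to confluence (72 h), then exposed to H₂O₂ with TNF-α (10 ng/mL) and test peptide for the indicated time. Live cells were measured as intracellular ATP luminescence (CellTiter-Glo) and dead cells as dead-cell protease luminescence (CytoTox-Glo), with lysis reagent added for total-cell signal. Relative cell numbers are from duplicate wells.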

[6] = tested on: ARPE-19 cells; assay: Pyknotic nuclei counting; assay type: cell-based, human; details: 600 μM H2O2, 16 hours, Hoechst stain
In short: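 ARPE-19 cells were serum-starved, then treated with 600 μM H₂O₂ and test peptide together for 16 h. Cells were fixed in methanol (15 min, RT) and stained with 5 μM Hoechst in PBS (15 min, RT). Five random fields per well were imaged, and pyknotic nuclei were counted as a percentage of total cells.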

[7] = tested on: PEDF-R; assay: Immunoblot, PEDF-R protein in ARPE-19 lysates; assay type: cell-based, human; details: H2O2 plus 10 ng/mL TNF-α, 8 hours
In short: as §2

[8] = tested on: ALOX5; assay: RT-PCR, ALOX5 mRNA in ARPE-19; assay type: cell-based, human; details: H2O2 200, 400, 500, 600, 800 μM plus 10 ng/mL TNF-α, 8 hours, relative to 18S, duplicate wells
In short: as §1

[9] = tested on: primary pig RPE cells; assay: Cell death; assay type: cell-based; details: pig primary RPE; H2O2/TNF-α
In short: as §3

[10] = tested on: ARPE-19 cells; assay: Cell death; assay type: cell-based, human; details: for Number of dead cells under oxidative stress: H2O2 (600 μM for SCR comparison), dead cell protease activity
In short: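 ARPE-19 cells (passages 27–40) grown in DMEM/F-12 with 10% FBS at 37°C, 5% CO₂, plated at 2 × 10⁴ cells/well (96-well) and cultured to confluency (72 h). Serum-starved 8 h in 0.5% serum, then exposed 16 h to H₂O₂ (600 μM for scrambled-control comparison) plus TNF-α (10 ng/mL) with test peptides. Dead-cell protease activity read by CytoTox-Glo; duplicate wells ± SD.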

[11] = tested on: PEDF; details: peptides from Leu159-Met325 of PEDF-R; cited from earlier work
[12] = tested on: ARPE-19 cells; assay: Detection of reactive oxygen species; assay type: cell-based, human; details: increasing H2O2 with or without 10 ng/mL TNF-α
In short: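 Confluent ARPE-19 cells in 96-well black plates were serum-starved (0.5% serum, 8 h), then given increasing H₂O₂ with or without 10 ng/mL TNF-α, plus test peptide. CellRox Green was added 30 min before the end point, and fluorescence was read at ex 485/em 520 nm. Triplicate wells per point; each experiment was run twice.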

[13] = tested on: human recombinant 5-LOX; assay: His-tag pull-down assay, 5-LOX and PEDF-R; assay type: binding; details: 5-LOX 250 ng, PEDF-R ∼350 and 700 ng, 0.1 M sodium phosphate, 50 mM NaCl, 0.1% NP-40, 4°C, 2 hours, Ni-NTA, Western blot
[14] = tested on: PEDF-R (PNPLA2); details: cited from earlier work

OO [H2O2]
PNPLA2 mRNA level [1]: decreased the levels of PNPLA2 | 5-LOX protein level [2]: paralleled those for expression of their respective genes | Death mechanism of ARPE-19 cells ([3]; 400 and 600 μM H2O2): apoptosis | Death mechanism of ARPE-19 cells ([3]; H2O2 higher than 600 μM): necrosis | Death mechanism of ARPE-19 cells ([3]; TNF-α (10 ng/mL) and 400 to 800 μM H2O2): apoptotic mechanism via caspase activation | Relative cell numbers with increasing H2O2 ([4]; 100-1000 μM H2O2, 10 ng/mL TNF-α, 16 hours): concentration-dependent decrease in cell numbers | Relative cell numbers with increasing H2O2 [5]: concentration-dependent decrease in cell numbers | Pyknotic nuclei level [6]: resulted in an increase | PEDF-R protein level [7]: paralleled those for expression of their respective genes | ALOX5 mRNA level [8]: remained unchanged

E5b: PEDF-R peptide Ile^193-Leu^232, overlapping P1 (ICPQDSSTNIHELRVTNTSIQFNLRNLYRLSKALFPPEPL)
Cell viability under oxidative stress ([4]; H2O2/TNF-α, ATP live cell biomarker, duplicate wells): promoted cell viability | Protection from oxidative stress-induced cell death (summary) [9]: protected ARPE-19 and pig primary RPE cells from oxidative stress–induced cell death in a specific and concentration-dependent fashion | Number of dead cells under oxidative stress [10]: decreased cell death of RPE cells undergoing oxidative stress | Protection from oxidative stress-induced cell death (summary) ([10]; H2O2/TNF-α): protected ARPE-19 and pig primary RPE cells from oxidative stress–induced cell death in a specific and concentration-dependent fashion | Pyknotic nuclei level [6]: resulted in a decrease of pyknotic nuclei level | PEDF-binding affinity [11]: retain the PEDF-binding affinity of PEDF-R

H-KRLQFEPRNYPSLLSTALPNILFRRLGGKFQDMRELCVYL-OH [SCR]
Number of dead cells under oxidative stress [10]: did not decrease the number of dead cells

TNF-α
ROS production, presence versus absence of TNF-α [12]: comparable under both conditions

B1: His6-tag-PEDF-R: human recombinant His6/Xpress-tagged PEDF-R made by cell-free in vitro protein synthesis (protein)
chain: MFPREKTWNISFAGCGFLGVYYVGVASCLREHAPFLVANATHIYGASAGALTATALVTGVCLGEAGAKFIEVSKEARKRFLGPLHPSFNLVKIIRSFLLKVLPADSHEHASGRLGISLTRVSDGENVIISHFNSKDELIQANVCSGFIPVYCGLIPPSLQGVRYVDGGISDNLPLYELKNTITVSPFSGESDICPQDSSTNIHELRVTNTSIQFNLRNLYRLSKALFPPEPLVLREMCKQGYRDGLRFLQRNGLLNRPNPLLALPPARPHGPEDKDQAVESAQAEDYSQLPGEDHILEHLPARLNEALLEACVEPTDLLTTLSNMLPVRLATAMMVPYTLPLESALSFTIRLLEWLPDVPEDIRWMKEQTGSICQYLVMRAKRKLGRHLPSRLPEQVELRRVQSLPSVPLSCAAYREALPGWMRNNLSLGDALAKWEECQRQLLLGLFCTNVAFPPEALRMRAPADPAPAPADPASPQHQLAGPAPLLSTPAPEARPVIGALGL
modifications: left off: His6, end not stated, kept | Xpress, end not stated, kept
Bound 5-LOX in pull-down with His6-tag-PEDF-R [13]: proportional increase of bound 5-LOX | Bound 5-LOX in pull-down with His6-tag-PEDF-R ([13]; listed as His6/Xpress-tagged PEDF-R): via ionic interactions

B2: PEDF: pigment epithelium-derived factor, stimulates PEDF-R (protein, UniProt P36955 20-418, looked up)
Pigment epithelium-derived …: QNPASPPEEGSPDPDSTGALVEEEDPFFKVPVNKLAAAVSNFGYDLYRVRSSTSPTTNVLLSPLSVATALSALSLGAEQRTESIIHRALYYDLISSPDIHGTYKELLDTVTAPQKNLKSASRIVFEKKLRIKSSFVAPLEKSYGTRPRVLTGNPRLDLQEINNWVQAQMKGKLARSTKEIPDEISILLLGVAHFKGQWVTKFDSRKTSLEDFYLDEERTVRVPMMSDPKAVLRYGLDSDLSCKIAQLPLTGSMSIIFFLPLKVTQNLTLIEESLTSEFIHDIDRELKTVQAVLTVPKLKLSYEGEVTKSLQEMKLQSLFDSPDFSKITGKPIKLTQVEHRAGFEWNEDGAGTTPSPGLQPAHLTFPLDYHLNQPFIFVLRDTDTGALLFIGKILDPRGP
Effect on PEDF-R (PNPLA2) enzyme activity [14]: stimulated

B3: perilipin 5: protein that inhibits PEDF-R (PNPLA2) activity (protein, UniProt Q00G26 1-463, looked up)
Perilipin-5: MSEEEAAQIPRSSVWEQDQQNVVQRVVALPLVRATCTAVCDVYSAAKDRHPLLGSACRLAENCVCGLTTRALDHAQPLLEHLQPQLATMNSLACRGLDKLEEKLPFLQQPSETVVTSAKDVVASSVTGVVDLARRGRRWSVELKRSVSHAVDVVLEKSEELVDHFLPMTEEELAALAAEAEGPEVGSVEDQRRQQGYFVRLGSLSARIRHLAYEHSVGKLRQSKHRAQDTLAQLQETLELIDHMQCGVTPTAPACPGKVHELWGEWGQRPPESRRRSQAELETLVLSRSLTQELQGTVEALESSVRGLPAGAQEKVAEVRRSVDALQTAFADARCFRDVPAAALAEGRGRVAHAHACVDELLELVVQAVPLPWLVGPFAPILVERPEPLPDLADLVDEVIGGPDPRWAHLDWPAQQRAWEAEHRDGSGNGDGDRMGVAGDICEQEPETPSCPVKHTLMPELDF
Effect on PEDF-R (PNPLA2) enzyme activity [14]: inhibited

B4: CGI-58: protein that stimulates PEDF-R (PNPLA2) activity (protein, UniProt Q8WTS1 2-349, looked up)
1-acylglycerol-3-phosphate …: AAEEEEVDSADTGERSGWLTGWLPTWCPTSISHLKEAEEKMLKCVPCTYKKEPVRISNGNKIWTLKFSHNISNKTPLVLLHGFGGGLGLWALNFGDLCTNRPVYAFDLLGFGRSSRPRFDSDAEEVENQFVESIEEWRCALGLDKMILLGHNLGGFLAAAYSLKYPSRVNHLILVEPWGFPERPDLADQDRPIPVWIRALGAALTPFNPLAGLRIAGPFGLSLVQRLRPDFKRKYSSMFEDDTVTEYIYHCNVQTPSGETAFKNMTIPYGWAKRPMLQRIGKMHPDIPVSVIFGARSCIDGNSGTSIQSLRPHSYVKTIAILGAGHYVYADQPEEFNQKVKEICDTVD
Effect on PEDF-R (PNPLA2) enzyme activity [14]: stimulated

B5: G0S2: G(0)/G(1) switch gene 2, inhibits PEDF-R (PNPLA2) (protein, UniProt P27469 1-103, looked up)
G0/G1 switch protein 2: METVQELIPLAKEMMAQKRKGKMVKLYVLGSVLALFGVVLGLMETVCSPFTAARRLRDQEAAVAELQAALERQALQKQALQEKGKQQDTVLGGRALSNRQHAS
Effect on PEDF-R (PNPLA2) enzyme activity [14]: inhibited
